Consider 2 substances from article PMC7081261 (ACS Omega, 2020).

This data set concerns DU-145 prostate carcinoma cells. Nature of the data set: MTT cell viability assay. It counts as cell-based. Conditions: 24 h. The method in brief: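 DU-145 prostate carcinoma cells grown at 37 °C, 5% CO2, then seeded at 1.5 × 10^5 cells per well. Test compound dilution series (10–500 μg/mL) prepared in RPMI-1640 and applied for 24 h; viability read by MTT, expressed as IC50. Elevated-Zn2+ conditions: medium adjusted with 50 μM ZnCl2. DTNB conditions: cells preincubated 1 h in RPMI-1640 with 2.5 mM DTNB, and dilution series supplemented with 1 mM DTNB during the 24 h exposure.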
A general note: Formazan colour is commonly taken as a measure of viable cells.

On to “H2N-EAEAEA-SS-(Ac)CAhxGHHPHGHHPH-amide (disulfide) [(EA)3-thiol]”, for which the “cytotoxicity against DU-145 cells (in words)” value (Zn2+ condition not stated) was “no activity”.

With (GHHPG)2, the “cytotoxicity against DU-145 cells (in words)” value by setting is: (elevated Zn2+ (50 μM ZnCl2), no DTNB) “No activity”; (normal Zn2+ conditions (no ZnCl2 added)) “No activity”.
